Columns and labels:
Clr4-SET = Clr4-SET (Schizosaccharomyces pombe, UniProt O60016); assay: Thermal shift assay, Clr4-SET; type: binding, fission yeast (S. pombe); conditions: without peptide, SYPRO orange, Figure S3C
How it was run: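 Clr4 SET domain (residues 190–490) was expressed in Rosetta E. coli and purified on Talon resin. Protein at 3 μM was mixed with 150 μM SAM in 50 mM Tris pH 8.0, 1 mM EDTA and 0.5 mM DTT, held 10 min at room temperature then 10 min on ice. SYPRO orange was added and the sample ramped 25–99 °C in 1 °C steps over 75 min. Curves were min–max normalised; samples were run in duplicate.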

TetR-Clr4 at tetO = assay: ChIP analysis of TetR-Clr4 release from tetO after tetracycline addition; type: cell-based, fission yeast (S. pombe); conditions: tetracycline 10 μM

Sequence of Clr4-SET (O60016 190-490): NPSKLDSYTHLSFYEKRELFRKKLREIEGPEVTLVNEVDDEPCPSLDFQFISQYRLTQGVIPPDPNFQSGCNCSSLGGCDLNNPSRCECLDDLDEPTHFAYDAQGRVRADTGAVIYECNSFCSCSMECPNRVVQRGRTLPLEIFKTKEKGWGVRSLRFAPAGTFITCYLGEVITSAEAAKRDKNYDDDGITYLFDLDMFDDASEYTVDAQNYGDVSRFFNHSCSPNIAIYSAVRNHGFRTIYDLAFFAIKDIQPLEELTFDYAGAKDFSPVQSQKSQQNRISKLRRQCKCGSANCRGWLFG

| Structure (SMILES) | thermal stability of Clr4 on addition of SAM alone (Clr4-SET) | release of TetR-Clr4 from tetO (TetR-Clr4 at tetO; hht3-K9M cells, samples at 5, 10, and 20 minutes) | time in which most TetR-Clr4 is released from tetO (TetR-Clr4 at tetO; 30°C, ChIP-qPCR normalized to act1+) |
| --- | --- | --- | --- |
| C[S+](CC[C@H](N)C(=O)[O-])C[C@H]1O[C@@H](n2cnc3c(N)ncnc32)[C@H](O)[C@@H]1O (stereo partly drawn) [SAM, S-adenosyl-methionine] | greater thermal stability of Clr4 |  |  |
| CN(C)[C@@H]1C(O)=C(C(N)=O)C(=O)[C@@]2(O)C(O)=C3C(=O)c4c(O)cccc4[C@@](C)(O)[C@H]3C[C@@H]12 [tetracycline] |  | a delay in the release of TetR-Clr4 | ≤ 5 min |

Reference: publication PMC8167812 (Cell reports, 2021)
